Legend:
Lolium multiflorum = assay: Growth inhibition of Lolium multiflorum (Italian ryegrass) measured 7 days post treatment; type: functional
[1] = Drug level in Senna obtusifolia (sicklepod) at growth inhibition I50 level rate measured 7 days post treatment; type: organism-based; conditions: in vivo, read-out: Drug uptake
Procedure, shortened: (§1)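 Greenhouse plants (28/22 °C, 13 h photoperiod) were sprayed with glyphosate at each species' I50 rate, with Tween 20-treated controls. Shoots were cut at 7 DAT and rinsed to remove surface herbicide. Pooled ground tissue (1 g) was water-extracted twice with sonication, acidified, and washed with methylene chloride. Extracts were derivatized with heptafluorobutanol/TFAA (90 °C, 1 h) and measured by GC-MS against derivatized standards, in duplicate.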

Erigeron canadensis = assay: Drug level in Conyza canadensis (horseweed) assessed as AMPA level at growth inhibition I50 level rate measured 7 days post treatment; type: organism-based; conditions: in vivo, 168 h; procedure, shortened: as §1
Sesbania herbacea [2] = assay: Induction of shikimate accumulation in Sesbania herbacea at growth inhibition I50 level rate measured 7 days post treatment (reference value: 266 ug/g tissue); type: functional
Procedure, shortened: (§2)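 Plants were sprayed in the greenhouse at each species' I50 rate, with Tween 20 controls. Shoots were harvested at 7 DAT and rinsed free of surface glyphosate. Shikimic acid was measured by HPLC on a C18 column after 0.45 µm filtration, with 100 µL injected, isocratic 98% H2O (pH 3.0)/2% MeOH, at 1 mL flow.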

[3] = tested on: Pueraria montana var. lobata; assay: Ratio of compound to AMPA level in Pueraria montana var. lobata ( kudzu) at growth inhibition I50 level rate measured 7 days post treatment; type: organism-based; conditions: in vivo, 168 h
Procedure, shortened: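 Greenhouse plants (28/22 °C, 13 h photoperiod) were sprayed at each species' I50 rate with Tween 20 controls. Shoots were clipped 7 DAT and washed free of surface herbicide. Pooled ground tissue (1 g) was extracted twice with water under sonication. Extracts were derivatized with heptafluorobutanol/trifluoroacetic anhydride (90 °C, 1 h). Glyphosate and AMPA were quantified by GC-MS against derivatized standard curves, in duplicate.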

[4] = tested on: Pueraria montana var. lobata; assay: Growth inhibition of Pueraria montana var. lobata ( kudzu) measured 7 days post treatment; type: functional
[5] = Drug level in Vigna unguiculata (cowpea) at growth inhibition I50 level rate measured 7 days post treatment; type: organism-based; conditions: in vivo, read-out: Drug uptake; procedure, shortened: as §1
Senna occidentalis [6] = assay: Drug level in Senna occidentalis (coffee senna) assessed as AMPA level at growth inhibition I50 level rate measured 7 days post treatment; type: organism-based; conditions: in vivo, 168 h; procedure, shortened: as §1
Glycine max [7] = assay: Drug level in glyphosate-resistant Glycine max (soybean) assessed as AMPA level at growth inhibition I50 level rate measured 7 days post treatment; type: organism-based; conditions: in vivo, 168 h; procedure, shortened: as §1
[8] = Drug level in non glyphosate-resistant Zea mays (maize) at growth inhibition I50 level rate measured 7 days post treatment; type: organism-based; conditions: in vivo, read-out: Drug uptake; procedure, shortened: as §1
Vigna unguiculata = assay: Induction of shikimate accumulation in Vigna unguiculata (cowpea) at growth inhibition I50 level rate measured 7 days post treatment (reference value: 64 ug/g tissue); type: functional; procedure, shortened: as §2
Senna occidentalis [9] = assay: Growth inhibition of Senna occidentalis (coffee senna) measured 14 days post treatment
Abutilon theophrasti [10] = assay: Growth inhibition of Abutilon theophrasti (velvetleaf) measured 14 days post treatment
Glycine max [11] = assay: Induction of shikimate accumulation in non glyphosate-resistant Glycine max (soybean) at growth inhibition I50 level rate measured 7 days post treatment (reference value: 27 ug/g tissue); type: functional; procedure, shortened: as §2
[12] = Drug level in Senna occidentalis (coffee senna) at growth inhibition I50 level rate measured 7 days post treatment; type: organism-based; conditions: in vivo, read-out: Drug uptake; procedure, shortened: as §1
[13] = Drug level in glyphosate-resistant Glycine max (soybean) at growth inhibition I50 level rate measured 7 days post treatment; type: organism-based; conditions: in vivo, read-out: Drug uptake; procedure, shortened: as §1
[14] = Drug level in glyphosate-resistant Zea mays (maize) at growth inhibition I50 level rate measured 7 days post treatment; type: organism-based; conditions: in vivo, read-out: Drug uptake; procedure, shortened: as §1
Glycine max [15] = assay: Growth inhibition of glyphosate-resistant Glycine max (soybean) measured 7 days post treatment; type: functional
Abutilon theophrasti [16] = assay: Drug level in Abutilon theophrasti (velvetleaf) assessed as AMPA level at growth inhibition I50 level rate measured 7 days post treatment; type: organism-based; conditions: in vivo, 168 h, BLD = below limit of detection; procedure, shortened: as §1
[17] = Drug level in Sesbania herbacea at growth inhibition I50 level rate measured 7 days post treatment; type: organism-based; conditions: in vivo, read-out: Drug uptake; procedure, shortened: as §1
Senna obtusifolia [18] = assay: Growth inhibition of Senna obtusifolia (sicklepod) measured 14 days post treatment
[19] = tested on: Pueraria montana var. lobata; assay: Induction of shikimate accumulation in Pueraria montana var. lobata ( kudzu) at growth inhibition I50 level rate measured 7 days post treatment (reference value: 188 ug/g tissue); type: functional; procedure, shortened: as §2
Senna occidentalis [20] = assay: Induction of shikimate accumulation in Senna occidentalis (coffee senna) at growth inhibition I50 level rate measured 7 days post treatment (reference value: 277 ug/g tissue); type: functional; procedure, shortened: as §2
Senna obtusifolia [21] = assay: Induction of shikimate accumulation in Senna obtusifolia (sicklepod) at growth inhibition I50 level rate measured 7 days post treatment (reference value: 348 ug/g tissue); type: functional; procedure, shortened: as §2
Senna obtusifolia [22] = assay: Drug level in Senna obtusifolia (sicklepod) assessed as AMPA level at growth inhibition I50 level rate measured 7 days post treatment; type: organism-based; conditions: in vivo, 168 h; procedure, shortened: as §1
[23] = Drug level in Desmanthus illinoensis (Illinois bundleflower) at growth inhibition I50 level rate measured 7 days post treatment; type: organism-based; conditions: in vivo, read-out: Drug uptake; procedure, shortened: as §1
Sesbania herbacea [24] = assay: Drug level in Sesbania herbacea assessed as AMPA level at growth inhibition I50 level rate measured 7 days post treatment; type: organism-based; conditions: in vivo, 168 h, BLD = below limit of detection; procedure, shortened: as §1
Zea mays = assay: Induction of shikimate accumulation in glyphosate-resistant Zea mays (maize) at growth inhibition I50 level rate measured 7 days post treatment (reference value: 241 ug/g tissue); type: functional; procedure, shortened: as §2
Desmanthus illinoensis [25] = assay: Drug level in Desmanthus illinoensis (Illinois bundleflower) assessed as AMPA level at growth inhibition I50 level rate measured 7 days post treatment; type: organism-based; conditions: in vivo, 168 h; procedure, shortened: as §1
Desmanthus illinoensis [26] = assay: Induction of shikimate accumulation in Desmanthus illinoensis (Illinois bundleflower) at growth inhibition I50 level rate measured 7 days post treatment (reference value: 21 ug/g tissue); type: functional

O=C(O)CNCP(=O)(O)O [GLYPHOSATE]
I50 (Lolium multiflorum): 220 gAi/ha | concentration at 168 h [1]: 6410 ng/g | Drug uptake (Erigeron canadensis): 314 ng/g | Activity (Sesbania herbacea [2]): 6828 µg/g | Ratio [3]: 19 | I50 [4]: 77 gAi/ha | concentration at 168 h [5]: 26800 ng/g | Drug uptake (Senna occidentalis [6]): 287 ng/g | Drug uptake (Glycine max [7]): 119 ng/g | concentration at 168 h [8]: 851 ng/g | Activity (Vigna unguiculata): 16530 µg/g | I50 (Senna occidentalis [9]): 75 gAi/ha | I50 (Abutilon theophrasti [10]): 122 gAi/ha | Activity (Glycine max [11]): 15251 µg/g | concentration at 168 h [12]: 5910 ng/g | concentration at 168 h [13]: 5830 ng/g | concentration at 168 h [14]: 308 ng/g | I50 (Glycine max [15]): 250 gAi/ha | Drug uptake (Abutilon theophrasti [16]): BLD | concentration at 168 h [17]: 38600 ng/g | I50 (Senna obtusifolia [18]): 252 gAi/ha | Activity [19]: 8915 µg/g | Activity (Senna occidentalis [20]): 686 µg/g | Activity (Senna obtusifolia [21]): 1092 µg/g | Drug uptake (Senna obtusifolia [22]): 1834 ng/g | concentration at 168 h [23]: 3270 ng/g | Drug uptake (Sesbania herbacea [24]): BLD | Activity (Zea mays): 245 µg/g | Drug uptake (Desmanthus illinoensis [25]): 1513 ng/g | Activity (Desmanthus illinoensis [26]): 668 µg/g

Reference: ChEMBL document CHEMBL3046087, “Aminomethylphosphonic acid accumulation in plant species treated with glyphosate” (J Agric Food Chem, 2008)
